This test has as its target Indoleamine 2,3-dioxygenase 1 (Homo sapiens, UniProt P14902). The experiment in a line: Inhibition of human IDO1 assessed as reduction in convertion of N-formylkynurenine to kynurenine incubated for 30 mins. The essentials: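 IC50 values were taken as the mean of at least two independent assays.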

IC50 data for 23 compounds are collected here from ChEMBL document CHEMBL3352613, “Crystal Structures and Structure-Activity Relationships of Imidazothiazole Derivatives as IDO1 Inhibitors” (ACS Med Chem Lett, 2014).

Sequence of Indoleamine 2,3-dioxygenase 1 (P14902 whole entry): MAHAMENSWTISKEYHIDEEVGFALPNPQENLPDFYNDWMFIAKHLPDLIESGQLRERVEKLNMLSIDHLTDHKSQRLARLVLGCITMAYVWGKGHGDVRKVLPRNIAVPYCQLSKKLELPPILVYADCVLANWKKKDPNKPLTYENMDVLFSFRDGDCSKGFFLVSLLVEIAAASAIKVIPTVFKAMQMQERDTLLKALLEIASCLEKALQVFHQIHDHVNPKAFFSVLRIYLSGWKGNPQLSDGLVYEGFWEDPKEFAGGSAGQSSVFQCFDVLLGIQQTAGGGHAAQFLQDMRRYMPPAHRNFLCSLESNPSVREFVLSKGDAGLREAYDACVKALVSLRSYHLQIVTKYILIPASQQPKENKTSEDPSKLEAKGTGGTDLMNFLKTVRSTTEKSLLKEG

Regarding `CCOC(=O)c1cnc2scc(-c3ccccc3)n12`, the IC50 is over 100 µM.

Regarding `CCOC(=O)c1cnc2scc(-c3ccc(Br)cc3)n12`, the IC50 turned out to be 5.5 µM.

Turning to `O=C(NCc1cnc2scc(-c3ccc(Br)cc3)n12)Nc1ccccc1`, the concentration for half-maximal inhibition (IC50) came to 0.22 µM.

As to `Cc1ccc(-c2csc3ncc(C(=O)NCCc4cccc(Cl)c4)n23)cc1`, the IC50 stood at 1.9 µM.

Turning to `CCOC(=O)c1cnc2scc(Cc3ccccc3)n12`, the IC50 is over 100 µM.

On to `O=C(NCc1ccccc1)NCc1cnc2scc(-c3ccc(Br)cc3)n12`, for which the IC50 was determined as 0.75 µM.

For `O=C(NCc1cnc2scc(-c3ccc(Br)cc3)n12)NC1CCCCC1`, the IC50 was determined as 1.8 µM.

On to `Cc1ccc(-c2csc3ncc(C(=O)NCCc4ccc5c(c4)OCO5)n23)cc1`, for which the IC50 stood at 3.6 µM.

In the case of `Cc1ccc(-c2csc3ncc(C)n23)cc1`, the IC50 came to 1.3 µM.

As to `COc1cccc(NC(=O)NCc2cnc3scc(-c4ccc(Br)cc4)n23)c1`, the IC50 was 0.16 µM.

Turning to `N#Cc1ccc(NC(=O)NCc2cnc3scc(-c4ccc(Br)cc4)n23)cc1`, the IC50 worked out at 0.077 µM.

`CCOC(=O)c1cnc2scc(C3=CCCCC3)n12`: the IC50 is over 100 µM.

For the compound `O=C(NCc1cnc2scc(-c3ccc(Br)cc3)n12)Nc1ccc2c(c1)OCO2`, the IC50 came to 0.12 µM.

As for `CCOC(=O)c1cnc2scc(-c3ccc(C)cc3)n12`, the IC50 turned out to be 18 µM.

As to `CCOC(=O)c1cnc2scc(-c3ccc(CC)cc3)n12`, the IC50 worked out at 24 µM.

Regarding `COc1ccc(NC(=O)NCc2cnc3scc(-c4ccc(Br)cc4)n23)cc1`, the IC50 was found to be 0.19 µM.

Turning to `Cc1ccc(-c2csc3nnc(SCC(=O)Nc4ccc5c(c4)OCO5)n23)cc1`, the IC50 amounted to 3 µM.

`Cc1ccc(-c2csc3ncc(C(=O)NCCc4ccccc4)n23)cc1`: the IC50 amounted to 3.5 µM.

As to `CCOC(=O)c1cnc2scc(-c3ccc(OC)cc3)n12`, the IC50 was 56 µM.

As to `CCOC(=O)c1cnc2scc(-c3cccc(C)c3)n12`, the IC50 is over 100 µM.

Take `CCOC(=O)c1cnc2scc(-c3ccccc3C)n12`: the IC50 was over 100 µM.

Turning to `CCOC(=O)c1cnc2scc(-c3ccc(Cl)cc3)n12`, the IC50 was found to be 8.1 µM.

`CCOC(=O)c1cnc2sc3ccccc3n12`: the IC50 was over 100 µM.

What is called IC50 is the concentration needed to halve the response being measured.
